Results as given in ChEMBL document CHEMBL1944618, “Synthesis and antifungal activity of a new series of 2-(1H-imidazol-1-yl)-1-phenylethanol derivatives” (Eur J Med Chem, 2012).
In brackets after ≈: the same amount, converted by molar mass.

Experiments:
Type in all cases: functional
Candida albicans [1] = assay: Antifungal activity against Candida albicans ATCC 76615 after 48 hrs by M27-A3 CLSI method; settings: ATCC 76615, 48 h
Procedure, shortened: (§1)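 Broth microdilution in RPMI 1640, two-fold serial dilutions, final test range 0.125–64 µg mL-1 (fluconazole reference 0.0078–128 µg mL-1). Inoculum 1.0×10^3–1.5×10^3 cells mL-1 from yeasts grown 24 h at 35 °C on Sabouraud dextrose agar. Incubation 35 °C, read at 48 h. MIC = lowest concentration giving >50% turbidity decrease versus growth control. Run three times in triplicate. C. parapsilosis ATCC22019 served as QC.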

Nakaseomyces glabratus = assay: Antifungal activity against Candida glabrata PMC 0805 after 48 hrs by M27-A3 CLSI method; settings: PMC 0805, 48 h; procedure, shortened: as §1
Candida tropicalis [2] = assay: Antifungal activity against Candida tropicalis DSM 11953 after 48 hrs by M27-A3 CLSI method; settings: DSM 11953, 48 h; procedure, shortened: as §1
Pichia kudriavzevii [3] = assay: Antifungal activity against Candida krusei DSM 6128 after 48 hrs by M27-A3 CLSI method; settings: DSM 6128, 48 h; procedure, shortened: as §1
Candida albicans [4] = assay: Antifungal activity against Candida albicans ATCC 3153 after 48 hrs by M27-A3 CLSI method; settings: ATCC 3153, 48 h; procedure, shortened: as §1
Candida albicans [5] = assay: Antifungal activity against Candida albicans after 48 hrs by M27-A3 CLSI method; procedure, shortened: as §1
Pichia kudriavzevii [6] = assay: Antifungal activity against Candida krusei PMC 0613 after 48 hrs by M27-A3 CLSI method; settings: Pichia kudriavzevii, PMC 0613, 48 h; read-out: MIC; procedure, shortened: as §1
Candida = assay: Antifungal activity against Candida sp. after 48 hrs by M27-A3 CLSI method; procedure, shortened: as §1
Candida tropicalis [7] = assay: Antifungal activity against Candida tropicalis PMC 0910 after 48 hrs by M27-A3 CLSI method; settings: PMC 0910, 48 h; procedure, shortened: as §1
Candida albicans [8] = assay: Antifungal activity against Candida albicans ATCC 24433 after 48 hrs by M27-A3 CLSI method; settings: Candida albicans, ATCC 24433, 48 h; read-out: MIC; procedure, shortened: as §1
Candida albicans [9] = assay: Antifungal activity against Candida albicans ATCC 10231 after 48 hrs by M27-A3 CLSI method; settings: ATCC 10231, 48 h; procedure, shortened: as §1
Candida parapsilosis [10] = assay: Antifungal activity against Candida parapsilosis ATCC 22019 after 48 hrs by M27-A3 CLSI method; settings: Lodderomyces parapsilosis, ATCC 22019, 48 h; procedure, shortened: as §1
Candida parapsilosis [11] = assay: Antifungal activity against Candida parapsilosis DSM 11224 after 48 hrs by M27-A3 CLSI method; settings: Lodderomyces parapsilosis, DSM 11224, 48 h; read-out: MIC; procedure, shortened: as §1

Row | MIC (Candida albicans [1]) | MIC (Nakaseomyces glabratus) | MIC (Candida tropicalis [2]) | MIC (Pichia kudriavzevii [3]) | MIC (Candida albicans [4]) | MIC (Candida albicans [5]) | MIC50 (Candida albicans [5]) | MIC90 (Candida albicans [5]) | MIC (Pichia kudriavzevii [6]) | MIC (Candida) | MIC50 (Candida) | MIC90 (Candida) | MIC (Candida tropicalis [7]) | MIC (Candida albicans [8]) | MIC (Candida albicans [9]) | MIC (Candida parapsilosis [10]) | MIC (Candida parapsilosis [11]) | SMILES
1 | > 64 µg/mL | 16 µg/mL (≈ 77.6 µM) | > 64 µg/mL | > 64 µg/mL | 32 µg/mL (≈ 155 µM) | 101 µg/mL (≈ 491 µM) | 128 µg/mL (≈ 621 µM) | 128 µg/mL (≈ 621 µM) | 64 µg/mL (≈ 310 µM) | 104 µg/mL (≈ 504 µM) | 128 µg/mL (≈ 621 µM) | 128 µg/mL (≈ 621 µM) | 16 µg/mL (≈ 77.6 µM) | > 64 µg/mL | > 64 µg/mL | > 64 µg/mL | > 64 µg/mL | OC(Cn1ccnc1)c1ccc(F)cc1 (racemic)
2 | > 64 µg/mL | > 64 µg/mL | 64 µg/mL (≈ 340 µM) | > 64 µg/mL | ≥ 64 µg/mL | 107 µg/mL (≈ 567 µM) | 128 µg/mL (≈ 680 µM) | 128 µg/mL (≈ 680 µM) | > 64 µg/mL | 98.5 µg/mL (≈ 523 µM) | 64 µg/mL (≈ 340 µM) | 128 µg/mL (≈ 680 µM) | > 64 µg/mL | 64 µg/mL (≈ 340 µM) | > 64 µg/mL | ≥ 64 µg/mL | ≥ 64 µg/mL | OC(Cn1ccnc1)c1ccccc1 (racemic)
3 | > 64 µg/mL | 16 µg/mL (≈ 47 µM) | > 64 µg/mL | > 64 µg/mL | ≥ 64 µg/mL | 76.6 µg/mL (≈ 225 µM) | 64 µg/mL (≈ 188 µM) | 128 µg/mL (≈ 376 µM) | 16 µg/mL (≈ 47 µM) | 61.1 µg/mL (≈ 180 µM) | 4 µg/mL (≈ 11.8 µM) | 128 µg/mL (≈ 376 µM) | 1 µg/mL (≈ 2.94 µM) | 16 µg/mL (≈ 47 µM) | 8 µg/mL (≈ 23.5 µM) | > 64 µg/mL | 4 µg/mL (≈ 11.8 µM) | O=C(COc1ccccc1)OC(Cn1ccnc1)c1ccc(F)cc1 (racemic)
4 | ≥ 64 µg/mL | > 64 µg/mL | > 64 µg/mL | 16 µg/mL (≈ 43.5 µM) | 16 µg/mL (≈ 43.5 µM) | 39.6 µg/mL (≈ 108 µM) | 16 µg/mL (≈ 43.5 µM) | 64 µg/mL (≈ 174 µM) | 64 µg/mL (≈ 174 µM) | 68.4 µg/mL (≈ 186 µM) | 4 µg/mL (≈ 10.9 µM) | 128 µg/mL (≈ 348 µM) | 4 µg/mL (≈ 10.9 µM) | 1 µg/mL (≈ 2.72 µM) | 2 µg/mL (≈ 5.44 µM) | > 64 µg/mL | 16 µg/mL (≈ 43.5 µM) | CC(C)c1ccc(NC(=O)OC(Cn2ccnc2)c2ccc(F)cc2)cc1 (racemic)
5 | ≥ 64 µg/mL | 32 µg/mL | 32 µg/mL | 64 µg/mL | 8 µg/mL | 34.3 µg/mL | 8 µg/mL | 64 µg/mL | 16 µg/mL | 22.6 µg/mL | 16 µg/mL | 32 µg/mL | 1 µg/mL | 8 µg/mL | 8 µg/mL | 32 µg/mL | 8 µg/mL | Cl.O=C(OC(Cn1ccnc1)c1ccc(F)cc1)c1cccc(C(F)(F)F)c1 (racemic; 4b)

The remaining lines, values behind:

Row | SMILES | MIC (Candida albicans [1]) | MIC (Nakaseomyces glabratus) | MIC (Candida tropicalis [2]) | MIC (Pichia kudriavzevii [3]) | MIC (Candida albicans [4]) | MIC (Candida albicans [5]) | MIC50 (Candida albicans [5]) | MIC90 (Candida albicans [5]) | MIC (Pichia kudriavzevii [6]) | MIC (Candida) | MIC50 (Candida) | MIC90 (Candida) | MIC (Candida tropicalis [7]) | MIC (Candida albicans [8]) | MIC (Candida albicans [9]) | MIC (Candida parapsilosis [10]) | MIC (Candida parapsilosis [11])
6 | CC(C)c1ccc(NC(=O)OC(Cn2ccnc2)c2ccccc2)cc1 (racemic) | ≥ 64 µg/mL | > 64 µg/mL | > 64 µg/mL | > 64 µg/mL | ≥ 64 µg/mL | 77.7 µg/mL (≈ 222 µM) | 64 µg/mL (≈ 183 µM) | 128 µg/mL (≈ 366 µM) | 64 µg/mL (≈ 183 µM) | 107 µg/mL (≈ 305 µM) | 128 µg/mL (≈ 366 µM) | 128 µg/mL (≈ 366 µM) | 64 µg/mL (≈ 183 µM) | 32 µg/mL (≈ 91.6 µM) | 64 µg/mL (≈ 183 µM) | 64 µg/mL (≈ 183 µM) | > 64 µg/mL
7 | O=C(OC(Cn1ccnc1)c1ccccc1)c1ccc(C(F)(F)F)cc1 (racemic) | ≥ 64 µg/mL | 8 µg/mL (≈ 22.2 µM) | 16 µg/mL (≈ 44.4 µM) | > 64 µg/mL | 8 µg/mL (≈ 22.2 µM) | 33.1 µg/mL (≈ 91.9 µM) | 8 µg/mL (≈ 22.2 µM) | 64 µg/mL (≈ 178 µM) | 64 µg/mL (≈ 178 µM) | 55.5 µg/mL (≈ 154 µM) | 32 µg/mL (≈ 88.8 µM) | 128 µg/mL (≈ 355 µM) | 4 µg/mL (≈ 11.1 µM) | 8 µg/mL (≈ 22.2 µM) | 8 µg/mL (≈ 22.2 µM) | 64 µg/mL (≈ 178 µM) | 32 µg/mL (≈ 88.8 µM)
8 | O=C(OC(Cn1ccnc1)c1ccc(C(F)(F)F)cc1)c1cccc(C(F)(F)F)c1 (racemic) | ≥ 64 µg/mL | > 64 µg/mL | > 64 µg/mL | > 64 µg/mL | ≥ 64 µg/mL | 91.4 µg/mL (≈ 213 µM) | 64 µg/mL (≈ 149 µM) | 128 µg/mL (≈ 299 µM) | 64 µg/mL (≈ 149 µM) | 100 µg/mL (≈ 233 µM) | 128 µg/mL (≈ 299 µM) | 128 µg/mL (≈ 299 µM) | 32 µg/mL (≈ 74.7 µM) | ≥ 64 µg/mL | 64 µg/mL (≈ 149 µM) | 64 µg/mL (≈ 149 µM) | > 64 µg/mL
